The source made the active and inactive calls. The calls are words filed in the database; no cut-off is given here.
Tests used:
HepG2 [1] = test: Antitumor activity against human HepG2 cells xenografted in BALB/c nude mouse assessed as tumor growth inhibition at 5 mg/kg, iv administered once every 2 days for 21 days measured every 3 days up to 35 days relative to control; type: functional; details: read-out: TGI
Outline: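 Female BALB/c nude mice, six weeks old (16–18 g), inoculated in the right gluteal region with 1 × 10⁷ HepG2 cells in 0.1 mL DMEM. When tumours reached 100 mm³, mice were randomised into four groups of six. Dosing was by tail-vein injection; the vehicle group followed the test schedule. Tumours were measured by caliper every 3 days, with volume = π/6 × length × width × width.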

HepG2 [2] = test: Cell cycle arrest in human HepG2 cells assessed as accumulation at G2/M-phase at 0.125 uM after 24 hrs by propidium iodide staining-based flow cytometric analysis (reference value: 25.5%); type: functional
Outline: (§1)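 HepG2 cells (2 × 10⁵) cultured 24 h, then given 0.1% DMSO vehicle or compound for 24 h. Fixed in ice-chilled methanol at least 30 min at 4 °C, washed twice with PBS, then stained 0.5 h at 37 °C in PBS with 1 mg/mL RNase A and propidium iodide. DNA content measured by flow cytometry for phase distribution.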

MCF7 = test: Antiproliferative activity against human MCF7 cells after 24 hrs by MTT assay; type: functional, cell-based; details: MCF7, 24 h
Outline: (§2)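 Seeded at 1 × 10⁴ cells per well, incubated 24 h before treatment. MTT (20 µL of 5 mg/mL in PBS) added per well and incubated until purple precipitate appeared. Medium removed, precipitate dissolved in 150 µL DMSO, shaken 10 min, absorbance read at 570 nm. Growth expressed as percentage of untreated control.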

HepG2 [3] = test: Induction of apoptosis in human HepG2 cells after 48 hrs by propidium iodide staining-based flow cytometric analysis; type: functional, cell-based
HCT-116 = test: Antiproliferative activity against human HCT116 cells after 24 hrs by MTT assay; type: functional, cell-based; details: HCT-116, 24 h; outline: as §2
[4] = Antiproliferative activity against taxol resistant human HCT8 cells after 24 hrs by MTT assay; type: functional, cell-based; details: HCT-8, 24 h; outline: as §2
HepG2 [5] = test: Cell cycle arrest in human HepG2 cells assessed as accumulation at G2/M-phase at 0.50 uM after 24 hrs by propidium iodide staining-based flow cytometric analysis (reference value: 25.5%); type: functional; outline: as §1
[6] = Antiproliferative activity against vincristine resistant human HCT8 cells after 24 hrs by MTT assay; type: functional, cell-based; details: HCT-8, 24 h; outline: as §2
HepG2 [7] = test: Cell cycle arrest in human HepG2 cells assessed as accumulation at S-phase at 0.25 uM after 24 hrs by propidium iodide staining-based flow cytometric analysis (reference value: 32%); type: functional; outline: as §1
HepG2 [8] = test: Cell cycle arrest in human HepG2 cells assessed as accumulation at S-phase at 0.375 uM after 24 hrs by propidium iodide staining-based flow cytometric analysis (reference value: 32%); type: functional; outline: as §1
A549 = test: Antiproliferative activity against human A549 cells after 24 hrs by MTT assay; type: functional, cell-based; details: A549, 24 h; outline: as §2
PC-3 = test: Antiproliferative activity against human PC3 cells after 24 hrs by MTT assay; type: functional, cell-based; details: PC-3, 24 h; outline: as §2
HepG2 [9] = test: Cell cycle arrest in human HepG2 cells assessed as accumulation at S-phase at 0.125 uM after 24 hrs by propidium iodide staining-based flow cytometric analysis (reference value: 32%); type: functional; outline: as §1
HepG2 [10] = test: Antiproliferative activity against human HepG2 cells after 24 hrs by MTT assay; type: functional, cell-based; details: HepG2, 24 h; outline: as §2
HepG2 [11] = test: Cell cycle arrest in human HepG2 cells assessed as accumulation at G2/M-phase at 0.375 uM after 24 hrs by propidium iodide staining-based flow cytometric analysis (reference value: 25.5%); type: functional; outline: as §1
[12] = Antiproliferative activity against human […] cells after 24 hrs by MTT assay; type: functional, cell-based; outline: as §2
HepG2 [13] = test: Antitumor activity against human HepG2 cells xenografted in BALB/c nude mouse assessed as tumor growth inhibition at 30 mg/kg, iv administered once every 2 days for 21 days measured every 3 days up to 35 days relative to control; type: functional; details: read-out: TGI
Outline: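 Female BALB/c nude mice, six weeks old (16–18 g), inoculated in the right gluteal region with 1 × 10⁷ HepG2 cells in 0.1 mL DMEM. At 100 mm³, randomized into four groups of six. Tail-vein dosing every other day for 21 days; vehicle control on the same schedule; 5-Fu 5 mg/kg iv daily as reference. Caliper measurement every 3 days, volume = π/6 × length × width × width. Compared with control by t test.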

[14] = Cytotoxicity against human LO2 cells after 24 hrs by MTT assay; type: cell-based; details: L02, 24 h; outline: as §2
HepG2 [15] = test: Cell cycle arrest in human HepG2 cells assessed as accumulation at S-phase at 0.50 uM after 24 hrs by propidium iodide staining-based flow cytometric analysis (reference value: 32%); type: functional; outline: as §1
HepG2 [16] = test: Cell cycle arrest in human HepG2 cells assessed as accumulation at G2/M-phase at 0.25 uM after 24 hrs by propidium iodide staining-based flow cytometric analysis (reference value: 25.5%); type: functional; outline: as §1
HepG2 [17] = test: Cell cycle arrest in human HepG2 cells assessed as accumulation at G2/M-phase after 24 hrs by propidium iodide staining-based flow cytometric analysis; type: functional; outline: as §1
K562 = test: Antiproliferative activity against human K562 cells after 24 hrs by MTT assay; type: functional, cell-based; details: K562, 24 h; outline: as §2
HepG2 [18] = test: Cell cycle arrest in human HepG2 cells assessed as accumulation at G1-phase at 0.50 uM after 24 hrs by propidium iodide staining-based flow cytometric analysis (reference value: 42.5%); type: functional; outline: as §1
HepG2 [19] = test: Cell cycle arrest in human HepG2 cells assessed as accumulation at G1-phase at 0.375 uM after 24 hrs by propidium iodide staining-based flow cytometric analysis (reference value: 42.5%); type: functional; outline: as §1
SK-OV-3 = test: Antiproliferative activity against human SKOV3 cells after 24 hrs by MTT assay; type: functional, cell-based; details: SK-OV-3, 24 h; outline: as §2
HepG2 [20] = test: Cell cycle arrest in human HepG2 cells assessed as accumulation at G1-phase at 0.125 uM after 24 hrs by propidium iodide staining-based flow cytometric analysis (reference value: 42.5%); type: functional; outline: as §1
Rattus norvegicus = species on record: Rattus norvegicus; test: Inhibition of rat tubulin polymerization at 10 uM measured for 60 mins by luminometric analysis

**Q.** Which inhibition in vivo at 5 mg/kg (HepG2 [1]) does the source give for O=c1[nH]cc(F)c(=O)[nH]1 [FLUOROURACIL] here?
**A.** 25.9%

**Q.** Which results are given for CCC(=O)Oc1ccc(C(=O)/C=C/c2ccc3c(ccn3C)c2)c2c1C=CC(C)(C)O2?
**A.** Activity (HepG2 [2]): 26.2%; IC50 (MCF7): 1500 nM; Activity (HepG2 [3]): Dose-dependent effect; IC50 (HCT-116): 1280 nM; IC50 [4]: 1600 nM; Activity (HepG2 [5]): 86%; IC50 [6]: 450 nM; Activity (HepG2 [7]): 35%; Activity (HepG2 [8]): 22.5%; IC50 (A549): 680 nM; IC50 (PC-3): 650 nM; Activity (HepG2 [9]): 43.1%; IC50 (HepG2 [10]): 220 nM; Activity (HepG2 [11]): 75%; IC50 [12]: 1800 nM; inhibition in vivo at 30 mg/kg (HepG2 [13]): 56.6%; IC50 [14]: > 10000 nM; Activity (HepG2 [15]): 12.4%; Activity (HepG2 [16]): 60.7%; Activity (HepG2 [17]): Dose-dependent effect; IC50 (K562): 800 nM; Activity (HepG2 [18]): 1.6%; Activity (HepG2 [19]): 2.5%; IC50 (SK-OV-3): 230 nM; Activity (HepG2 [20]): 30.7%; inhibition (Rattus norvegicus): Active
